This is an account of results in ChEMBL document CHEMBL1130411, “The practical synthesis of a methylenebisphosphonate analogue of benzamide adenine dinucleotide: inhibition of human inosine monophosphate dehydrogenase (type I and II)” (J Med Chem, 1997).

Assay [1] relates to K562. Kind of assay: Inhibition of growth in human erythroleukemia K-562 cells (% of untreated control). The format is functional. The essentials:
(§1)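 K562 cells in RPMI 1640 with 10% heat-inactivated calf serum, glutamine, penicillin/streptomycin; seeded at 5 × 10³ per mL, compound (with or without 30 µM guanosine) added at start. After 5 days, MTT added, 3 h at 37 °C; formazan dissolved in acidified 2-propanol, absorbance 550 nm. Triplicate points; IC50 for 50% growth inhibition averaged over four experiments.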

Assay [2] relates to K562. Description: Differentiation of K-562 cells at 15 uM with coadministration of guanosine. It counts as functional, Homo sapiens. The procedure, abridged:
(§2)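 Human erythroleukemia K562 cells grown in RPMI 1640 with 10% heat-inactivated calf serum, glutamine and penicillin/streptomycin; incubated 5 days with compound, with or without 30 µM guanosine. Hemoglobin expression read by benzidine staining (0.1% benzidine in 0.25% H2O2, equal volume, 5 min, room temperature); 300-400 cells counted for % benzidine-positive. Duplicates; average of three experiments.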

Assay [3] deals with K562. Description: Differentiation of K-562 cells at 15 uM with out coadministration of guanosine. It counts as functional, Homo sapiens. The essentials: as §2
The test system of assay [4] is K562. Description: Differentiation of K-562 cells at 7.5 uM with coadministration of guanosine. It counts as functional, Homo sapiens. The procedure, abridged:
as §2

Assay [5] relates to K562. Description: Differentiation of K-562 cells at 7.5 uM with out coadministration of guanosine. The format is functional, Homo sapiens. The procedure, abridged: as §2
In assay [6] the test system is K562. Description: Tested for inhibition of growth in human erythroleukemia K-562 cells. The format is functional, cell-based. The procedure, abridged:
as §1

For assay [7], the system named is K562. Description: Differentiation of K-562 cells at 60 uM with coadministration of guanosine. The format is functional, Homo sapiens. The procedure, abridged:
as §2

Assay [8] relates to K562. Description: Differentiation of K-562 cells at 120 uM with coadministration of guanosine. It counts as functional, Homo sapiens. The procedure, abridged: as §2
For assay [9], the system named is K562. Kind of assay: Differentiation of K-562 cells at 120 uM with out coadministration of guanosine. The format is functional, Homo sapiens. The procedure, abridged:
as §2

Assay [10] relates to K562. Kind of assay: Differentiation of K-562 cells at 60 uM with out coadministration of guanosine. It counts as functional, Homo sapiens. The procedure, abridged: as §2
The subject of assay [11] is K562. Kind of assay: Differentiation of K-562 cells at 30 uM with coadministration of guanosine. It counts as functional, Homo sapiens. The essentials:
as §2

Assay [12] has as its system K562. Description: Differentiation of K-562 cells at 30 uM with out coadministration of guanosine. It counts as functional, Homo sapiens. The essentials: as §2
For assay [13], the system named is K562. Description: Differentiation of K-562 cells at 19 uM with out coadministration of guanosine. The format is functional, Homo sapiens. The essentials:
as §2

Assay [14] has as its system K562. Kind of assay: Differentiation of K-562 cells at 3.8 uM with coadministration of guanosine. The format is functional, Homo sapiens. The procedure, abridged:
as §2

Assay [15] deals with K562. Kind of assay: Differentiation of K-562 cells at 3.8 uM with out coadministration of guanosine. It counts as functional, Homo sapiens. The essentials:
as §2

The test system of assay [16] is K562. Description: Differentiation of K-562 cells at 19 uM with coadministration of guanosine. The format is functional, Homo sapiens. The procedure, abridged: as §2

Turning to `NC(=O)c1csc([C@H]2O[C@@H](COP(=O)(O)OP(=O)(O)OC[C@H]3O[C@@H](n4cnc5c(N)ncnc54)[C@H](O)[C@@H]3O)[C@H](O)[C@@H]2O)n1`, the “Growth inhibition (% of untreated control)” value with K562 [1] is 80%. Moreover, the Benzidine positive cells stood at 30% in the assay with K562 [2], 70% in the assay on K562 [3], 15% with K562 [4] and 50% with K562 [5].

Take `NC(=O)c1cccc([C@@H]2O[C@H](COP(=O)(O)CP(=O)(O)OC[C@@H]3O[C@H](n4cnc5c(N)ncnc54)[C@@H](O)[C@H]3O)[C@@H](O)[C@H]2O)c1`: in the assay with K562 [6], the 50% inhibitory concentration (IC50) amounted to 60 µM. Further, the “Growth inhibition (% of untreated control)” value in the assay with K562 [1] is 90%. In addition, the Benzidine positive cells in the assay on K562 [7] is given as 15%; with K562 [8] it was 17%; in the assay with K562 [9] it was 75%; with K562 [10], 45%.

Regarding `NC(=O)c1csc([C@@H]2O[C@H](COP(=O)(O)CP(=O)(O)OC[C@@H]3O[C@H](n4cnc5c(N)ncnc54)[C@@H](O)[C@H]3O)[C@@H](O)[C@H]2O)n1`, the “Growth inhibition (% of untreated control)” value in the assay on K562 [1] amounted to 90%. The Benzidine positive cells with K562 [11] is listed as 30%; with K562 [12] it was 85%; with K562 [2] it was 23%; in the assay with K562 [3], 34%.

Consider `NC(=O)c1csc([C@@H]2O[C@H](CO)[C@@H](O)[C@H]2O)n1` [TIAZOFURIN], for which the “Growth inhibition (% of untreated control)” value with K562 [1] is given as 90%. The Benzidine positive cells turned out to be 80% with K562 [13], 12% in the assay with K562 [14], 36% in the assay on K562 [15] and 40% in the assay on K562 [16].
